According to article PMC3387347 (Investigational new drugs, 2012):

Key:
[1] = In vivo cassette dosing pharmacokinetic study in normal mice; set-up: species or system mouse; conditions: for AUCb: normal brain; for Kp / clearance / Vd: male, ICR, mouse, 5 mg/kg, normal mice; for Kp: brain, intravenous, Pb (brain partition coefficient, AUCb/AUCp); for clearance / Vd: plasma, iv; for clearance: CL (total systemic clearance); for Vd: Vd (apparent volume of distribution)
Summary of the method: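 Adult male ICR mice each received a compound mixture in NMP:PEG300:water (1:4:5 by volume) as an IV bolus into a lateral tail vein. The dose was about 5 mg/kg per compound, with one compound at 1.67 mg/kg. Plasma and brain were collected at various times, stored at −80°C and quantified by LC/MS/MS. AUCb was derived by noncompartmental analysis.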

[2] = mice; cited from earlier work
Pgp = conditions: cited from earlier work
[3] = cassette B, IV approximately 5 mg/kg
[4] = cassette C, IV approximately 5 mg/kg

COc1cc2ncnc(Nc3ccc(F)c(Cl)c3)c2cc1OCCCN1CCOCC1 [Gefitinib]
AUCb ([1]; cassette A, IV approximately 5 mg/kg (ON271320 1.67 mg/kg)): 1968.6 ng·h/g
AUCb [1, 3]: 2685.2 ng·h/g
AUCb [1, 4]: 3491.2 ng·h/g
Kp [1, 3]: 2.5
Kp [1, 4]: 1.9
clearance [1, 3]: 71.7 mL/min/kg
clearance [1, 4]: 43.3 mL/min/kg
Vd [1, 3]: 9.9 L/kg
Vd [1, 4]: 8.9 L/kg
bound to plasma proteins [2]: 95%
concentration reported to inhibit Pgp (Pgp): 100 µM
